# Results reported in PubChem BioAssay.
# Activity calls are given as the source filed them. Unless noted, the rule behind the calls is not given here.
# Legend:
# [1] = Coupled enzyme confirmation of inhibitors against recombinant Mtb PanC (AID 375); conditions: coupled enzyme assay; measured here: coupling enzymes IC50 repeat trials unless noted;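 for inhibition: 0% = full reaction with vehicle and 100% = no enzyme background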
# [2] = biological target: Pantothenate synthetase (Mycobacterium tuberculosis (strain ATCC 25618 / H37Rv)) (UniProt P9WIL5); test: as above; conditions: coupled enzyme assay; at 10 µM, stronger effect = higher value
# Sequence of Pantothenate synthetase (Mycobacterium tuberculosis (strain ATCC 25618 / H37Rv)) (P9WIL5 whole entry, looked up): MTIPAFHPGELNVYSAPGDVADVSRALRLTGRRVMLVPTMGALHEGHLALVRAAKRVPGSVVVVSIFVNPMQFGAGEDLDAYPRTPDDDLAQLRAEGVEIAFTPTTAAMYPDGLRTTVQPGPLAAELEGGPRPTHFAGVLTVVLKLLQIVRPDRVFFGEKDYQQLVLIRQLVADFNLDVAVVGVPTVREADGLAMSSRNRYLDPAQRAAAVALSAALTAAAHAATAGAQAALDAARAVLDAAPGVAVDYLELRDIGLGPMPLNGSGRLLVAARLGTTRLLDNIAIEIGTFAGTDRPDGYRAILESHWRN
# [3] = reduced viability of SK-BR-3 breast cancer cells – cell-based, 24 h, human, pilot screen (AID 572;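 active = viability at or below 10% of carrier control in both of two separate runs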;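 note: compound exposure lasted between 18 and 24 h rather than exactly 24 h; 100% = carrier-treated control wells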); conditions: SK-BR-3 viability, CellTiter-Glo luminescence, at 10 µM, stronger effect = lower value
# [4] = HUVEC growth inhibition – cell-based, human, primary screen (AID 575;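 active = viability at or below 30% in both replicate assays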;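 note: 100% = median of untreated cell wells with 0.1% DMSO on each plate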); conditions: HUVEC proliferation, CellTiter-Glo luminescence, 72 h; at 10 µM; stronger effect = lower value
# Summary of the method: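 Test system: HUVEC primary cells. Quantity: 1250 endothelial cells in each well. Dosing: single-point 10 µM, DMSO 0.1% final. Incubation: 72 h treatment at 37 °C. Measured by: CTG luminescence. Control set: DMSO cell controls and MePR drug controls. Plate: collagen-coated 384-well format.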
# [5] = MRP1 drug-resistance reversers in H69AR cells – cell-based, doxorubicin co-treatment, pilot screen (AID 601;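 active = viability loss from added drug above about 55%, and viability with drug at most 40%, in both replicates, limit read from the data, passing the limit was not always enough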); conditions: CellTiter-Glo, 72 h, at 10 µM
# [6] = yeast transport mutant growth inhibition pilot in 384-well plates, post-Golgi transport modulator project (AID 636; in the data active = inhibition above about 31%); conditions: absorbance 615 nm, about 18 h, stronger effect = higher value
# [7] = growth suppression of yeast trafficking mutant, preliminary HTS, modulators of trafficking downstream of Golgi apparatus project, 1536-format plate, OD 615 nm (AID 637; in the data active = inhibition above about 30%); conditions: yeast transport mutant growth, absorbance 615 nm, 18 h; stronger effect = higher value
smiles,measurement,setting,value
Cc1ccc(Cn2ccc(NC(=O)c3noc4c3CCCCC4)n2)cc1,IC50,[1],> 100 µM
same,outcome,[2],inactive
COc1ccc(S(=O)(=O)NC(C)C(=O)Nc2cccc(C(C)=O)c2)cc1 (centres undefined),inhibition,[2],0% (inactive)
Cc1cc(C(=O)Nc2cc(C)n(Cc3ccc(Cl)cc3)n2)no1,IC50,[1],> 100 µM
same,inhibition,[2],3% (inactive)
Cc1ccc(Cn2ccc(NC(=O)c3cc(-c4ccc(F)cc4)on3)n2)cc1,IC50,[1],> 100 µM
same,outcome,[2],inactive
Cc1ccc(Cn2ccc(NC(=O)c3cc(-c4ccc(Br)cc4)on3)n2)cc1,IC50,[1],> 100 µM
same,outcome,[2],inactive
Cc1nnc(SCc2cccc(Oc3ccccc3)c2)n1N,inhibition,[2],0% (inactive)
O=c1c2ccccc2[se]n1-c1ccccc1,IC50,[1],0.485 µM [measured here: coupling enzymes counter-screen IC50]
same,viability,[3],67% (inactive)
same,viability,[4],42.1% (inactive)
same,differential viability (reversal),"[5]; H69AR cells + 2 uM doxorubicin, stronger effect = higher value",2.39% (inactive)
same,viability,"[5]; H69AR cells + 2 uM doxorubicin, measured here: viability with 2 uM doxorubicin, stronger effect = lower value",1.34%
same,viability,"[5]; H69AR cells, compound alone cytotoxicity",3.73%
same,inhibition,[6],0.65% (inactive)
same,inhibition,[7],-0.5% (inactive)
O=C(CCSc1ccccc1)N1CCOCC1,inhibition,[2],0% (inactive)
CCC(NC(=O)Nc1cc(OC)c(OC)c(OC)c1)(C(F)(F)F)C(F)(F)F,inhibition,[2],3% (inactive)
Cc1ccc(Cn2ccc(NC(=O)c3noc4c3CCCC4)n2)cc1,IC50,[1],> 100 µM
same,inhibition,[2],0% (inactive)
O=C(Nc1ccccc1C(=O)N1CCCCCC1)c1cccc(S(=O)(=O)N2CCOCC2)c1,inhibition,[2],5% (inactive)
Cc1ccc(Cn2ccc(NC(=O)c3cc(-c4ccc(Cl)cc4)on3)n2)cc1,IC50,[1],> 100 µM
same,outcome,[2],inactive
Cc1cc(NC(=O)c2noc3c2CCCC3)nn1Cc1ccc(Cl)cc1,IC50,[1],> 100 µM
same,outcome,[2],inactive
Cc1cc(NC(=O)c2cc(-c3ccco3)on2)nn1Cc1ccc(Cl)cc1,IC50,[1],> 100 µM
same,outcome,[2],inactive
COc1ccc(-c2cc(C(=O)Nc3cc(C)n(Cc4ccc(Cl)cc4)n3)no2)cc1OC,IC50,[1],> 100 µM
same,outcome,[2],inactive
COc1ccccc1-c1cc(C(=O)Nc2cc(C)n(Cc3ccc(Cl)cc3)n2)no1,IC50,[1],> 100 µM
same,outcome,[2],inactive
Cc1ccc(Cn2ccc(NC(=O)c3cc(-c4ccccc4)on3)n2)cc1,IC50,[1],> 100 µM
same,outcome,[2],inactive
CN(C)c1cccc(C(=O)OCC(=O)NCc2ccco2)c1,inhibition,[2],0% (inactive)
CCSc1nc(-c2ccc(OC)cc2)ccc1C#N,inhibition,[2],1% (inactive)
COc1ccc(OC)c(-c2cc(C(=O)Nc3cc(C)n(Cc4ccc(Cl)cc4)n3)no2)c1,IC50,[1],> 100 µM
same,outcome,[2],inactive
CC1CCc2nn(CC(=O)NCc3ccc4c(c3)OCO4)cc2C1 (centres undefined),inhibition,[2],1% (inactive)
C=CCNc1nnc(SC2CC(=O)N(c3ccc(OC)cc3)C2=O)s1 (centres undefined),inhibition,[2],0% (inactive)
O=C(O)c1cccc(NC(=O)C2C3C=CC(C3)C2C(=O)OCC(F)(F)C(F)F)c1 (centres undefined),inhibition,[2],5% (inactive)
Cc1ccc(Cn2ccc(NC(=O)c3cc(-c4cccc(Cl)c4)on3)n2)cc1,IC50,[1],> 100 µM
same,outcome,[2],inactive
Cc1cc(NC(=O)c2cc(-c3cccs3)on2)nn1Cc1ccc(Cl)cc1,IC50,[1],> 100 µM
same,outcome,[2],inactive
C=CCn1c(SCC(=O)NCC2CCCO2)nc2scc(-c3ccco3)c2c1=O (centres undefined),inhibition,[2],5% (inactive)
COCCN1Cc2cccc(C(=O)Nc3cccnc3)c2C1=O,inhibition,[2],1% (inactive)
Cc1ccc(Cn2ccc(NC(=O)c3cc(-c4ccco4)on3)n2)cc1,IC50,[1],> 100 µM
same,outcome,[2],inactive
COc1cccc(-c2cc(C(=O)Nc3cc(C)n(Cc4ccc(Cl)cc4)n3)no2)c1,IC50,[1],> 100 µM
same,inhibition,[2],0% (inactive)
CCOC(=O)c1cc2c(=O)n3ccccc3nc2n(CCCOC)c1=NC(C)=O,inhibition,[2],1% (inactive)
Cc1cccc(NC(=O)CC(C)(C)C)c1,inhibition,[2],0% (inactive)
